Screening data from PubChem BioAssay.
NR3A LBD binder – binders of NR3A ligand-binding domain, primary screen, biophysical, differential scanning fluorimetry, uHTS; Glutamate receptor ionotropic, NMDA 3A (GRIN3A) ligand-binding domain; NR3A LBD differential scanning fluorimetry, Tm shift; 0% = protein alone, 100% = glycine-bound protein; Tm shift relative to glycine control, % at 25 µM; actives 2.5% (n = 340,000); AID 1259313, 2017;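 active means melting temperature shift of at least 10% of the positive control shift, at one fixed dose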
EBI2 block – EBI2 receptor antagonists, beta-arrestin recruitment, primary screen, cell-based, luminescence, 7a,25-OHC stimulation, uHTS. G-protein coupled receptor 183 (Homo sapiens), P32249. 7a,25-OHC stimulated. inhibition, % at 5 µM. actives 0.81% (n = 360,000). AID 651636, 2012; in the data active means inhibition above about 38%;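 further: enzyme fragment complementation signal reports receptor beta-arrestin coupling in cells; 0% = agonist plus DMSO wells and 100% = wells without agonist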
Target sequence (P32249 whole entry, looked up, the tested form may be a part): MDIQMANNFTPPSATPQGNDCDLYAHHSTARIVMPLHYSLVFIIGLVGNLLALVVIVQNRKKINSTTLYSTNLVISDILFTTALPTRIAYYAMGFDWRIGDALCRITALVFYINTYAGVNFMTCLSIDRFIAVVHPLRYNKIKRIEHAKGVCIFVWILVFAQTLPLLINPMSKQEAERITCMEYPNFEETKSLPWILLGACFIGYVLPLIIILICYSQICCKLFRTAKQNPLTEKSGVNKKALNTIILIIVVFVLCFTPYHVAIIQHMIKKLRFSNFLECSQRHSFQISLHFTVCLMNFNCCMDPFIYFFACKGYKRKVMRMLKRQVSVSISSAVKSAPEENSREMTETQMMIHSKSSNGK
SENP1 inh – human SENP1 catalytic domain inhibitors, primary screen, biochemical, FRET, uHTS; recombinant SENP1 catalytic domain, CyPet-SUMO1-YPet FRET cleavage; inhibition, % at 10 µM; actives 0.21% (n = 360,000); AID 624204, 2012;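 active means inhibition at least 30% at 10 µM, raw YFP signal under a set limit, fluorescence ratio 0.5 to 1.5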;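 further: 0% = enzyme with DMSO and 100% = no enzyme wells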
Target sequence (Q9P0U3 419-644 limits assumed): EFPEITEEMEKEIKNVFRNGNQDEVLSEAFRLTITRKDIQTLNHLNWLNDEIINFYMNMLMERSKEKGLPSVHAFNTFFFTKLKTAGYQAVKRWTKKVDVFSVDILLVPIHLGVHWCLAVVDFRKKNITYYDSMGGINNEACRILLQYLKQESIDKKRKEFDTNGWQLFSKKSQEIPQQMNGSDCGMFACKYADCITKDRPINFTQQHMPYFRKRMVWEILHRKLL
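system = hSENP1 catalytic domain, recombinant | reagent = SFCypet-SUMO1-SFYpet substrate at 25 nM | doses = one dose per compound, 10 µM, 0.5% DMSO | incubation = enzyme reaction for 50 min at room temperature, dark | measured by = FRET, CFP and YFP emission | controls = no-enzyme low, enzyme-DMSO high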
MPTP inh – mitochondrial permeability transition pore inhibitors, primary screen, biochemical, isolated mouse mitochondria, absorbance | actives 1.4% (n = 360,000) | Ca2+ swelling absorbance, 30 min | inhibition, % at 10 µM | AID 602449, 2012;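 active means inhibition of 50% or more, scaled per plate between neutral and stimulator controls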;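 further: 0% = DMSO wells given calcium and 100% = 1 mM EGTA wells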
Active calls of the source: *; · = not tested or not shown. This is a sample that favours compounds with a hit; in the whole collection about 4.4% have one here.

SMILES | NR3A LBD binder | EBI2 block | SENP1 inh | MPTP inh
CCc1nnc(NC(=O)CSc2ccc(Cl)cc2)s1 | 4 | 5 | -19 | 0
Cc1ccc(NC(=O)CN2C(=O)NC(Cc3c[nH]c4ccccc34)C2=O)cc1S(=O)(=O)N1CCCCC1 (stereo unspecified) | 12* | 5 | -1 | -4
COc1cc(CNCCSc2nnnn2C)cc(Br)c1OCc1ccc(F)cc1 | -1 | 11 | 0 | 6
c1ccc(Cn2ccnc2SCc2nnc(-c3ccccc3)o2)cc1 | 11* | -5 | 1 | -1
Cc1ccc(NC(=O)CN(C)C(=O)CSc2nnc(C(F)(F)F)n2C)cc1 | 0 | -4 | 0 | 0
CC(NC(=O)Nc1ccc([N+](=O)[O-])cc1)C(c1cccs1)N1CCCC1 (stereo unspecified) | 1 | -9 | -3 | 20
CCCCN1CC(=O)N2[C@H]3c4cc(C)ccc4OC[C@@H]3[C@H](C(=O)OCC)[C@]2(C)C1=O | -3 | 3 | -1 | 0
O=C(NCc1ccccc1)C1=C[C@H](c2ccc(C(F)(F)F)cc2)C[C@H](OCc2ccc(CO)cc2)O1 | 0 | 20 | -5 | -1
CN(C)c1ccc(/C=C2\N=C(c3ccc(Cl)c([N+](=O)[O-])c3)NC2=O)cc1 | -4 | 37 | 65* | 23
O=C(NC1CCCCC1)C(c1ccccc1)N(Cc1cccnc1)C(=O)c1csnn1 (stereo unspecified) | -2 | -3 | -2 | 0
OCCCNc1ncnc2sc(-c3ccccc3)cc12 | -1 | 1 | 1 | 1
O=C(COC(=O)CNC(=O)c1ccco1)Nc1ncc(Cl)cc1Cl | 1 | 1 | -8 | -2
C=CCCC1CN(CCCC)S(=O)(=O)c2c(F)cccc2O1 (stereo unspecified) | 18* | 7 | 0 | -1
CSc1nc2ccc(NS(=O)(=O)c3c(Cl)cccc3Cl)cc2s1 | 3 | -5 | 1 | 1
O=C(OCn1ncc(Br)c(Br)c1=O)c1ccc(F)cc1 | 4 | 50* | 2 | 1
Oc1ccc(-c2[nH]ncc2-c2ccc(Cl)cc2)c(O)c1 | 12* | -2 | -3 | 7
NC(=O)CC[C@H](NC(=O)c1ccc(F)cc1)C(=O)OCC(=O)Nc1c(F)c(F)c(F)c(F)c1F | 12* | -14 | 4 | -2
O=C(N/N=C/c1c[nH]c2ccccc12)c1[nH]c2ccc(Br)cc2c1-c1ccccc1 | 27* | -3 | -21 | 4
COc1cc(/C=C2\SC(=S)N(Nc3ccccc3)C2=O)ccc1O | 11* | 15 | 50 | 7
c1nc(N2CCOCC2)c2c3c(sc2n1)CCCC3 | -1 | -8 | 1 | 8
Cc1nc2nc(SCc3ccc([N+](=O)[O-])cc3)[nH]c2cc1Br | 3 | -7 | 3 | 21
COc1ccc(NC(=O)c2cc(-c3ccc(C)cc3O)n[nH]2)c(OC)c1 | 38* | 16 | 0 | 0
CN(C)CCNC=C(C(=O)Nc1ccc(Cl)cc1Cl)C(=O)Nc1ccc(Cl)cc1Cl | 13* | 0 | -5 | 11
c1ccc(Nc2nnc(-c3cccc4ccccc34)o2)cc1 | 15* | 3 | 1 | 6
COc1ccc(C(=O)N2CCC(C(=O)N3CCN(Cc4ccccc4)CC3)CC2)cc1 | 5 | 5 | 0 | 1
SMILES | NR3A LBD binder | EBI2 block | SENP1 inh | MPTP inh
Cc1[nH]nc2c1C(c1ccc(F)cc1)C(C#N)=C(N)O2 (stereo unspecified) | 1 | 0 | 2 | -4
COc1ccc(C(CC(=O)O)N2Cc3ccccc3C2=O)cc1OC (stereo unspecified) | -1 | -8 | -1 | 2
O=C(NCCC1=CCCCC1)C(=O)NCC(c1ccco1)N1CCN(c2ccc(F)cc2)CC1 (stereo unspecified) | 10* | 5 | 2 | 4
O=[N+]([O-])c1ccc(NN=Cc2cccc3ccccc23)nc1 | 29* | 4 | -33 | 7
O=C(O)CCCCCN1C(=O)/C(=C/c2cn(-c3ccccc3)nc2-c2cccs2)SC1=S | 20* | 23 | 10 | 9
O=C1CC(N(Cc2ccc3c(c2)OCO3)C(=O)Nc2ccc(F)cc2)C(=O)N1c1ccccc1 (stereo unspecified) | 27* | 8 | 2 | -1
COc1ccc(C(=O)NCc2nnc(SCC(=O)NCc3ccco3)o2)cc1 | 1 | 7 | 0 | -3
Cc1ccc(C)c(NC(=S)N2CCC(NC(=O)c3ccc(F)cc3)CC2)c1 | 1 | -7 | 1 | -2
CCn1nnnc1NCc1ccc(OCc2ccc(F)cc2Cl)c(OC)c1 | 0 | 9 | 2 | 0
Cc1ccc(-n2[nH]c(C)c(/C=C3/C=Nc4ccccc43)c2=O)cc1C | 15* | 12 | 2 | 1
OCCN(CCCn1c(C(F)(F)F)nc2ccccc21)c1nc(CN2CCCCC2)cs1 | 1 | 0 | -2 | 0
O=C(Nc1ccc(S(=O)(=O)Nc2cnc3ccccc3n2)cc1)c1cccc(OC(F)F)c1 | 11* | -10 | 0 | 0
COc1ccc(C(C2C(=O)CC(C)(C)CC2=O)C2C(=O)CC(C)(C)CC2=O)cc1COCC(F)(F)F | 13* | 0 | 0 | 5
CCN(CC)S(=O)(=O)c1ccc(/C=C/C(=O)NC2CCCCC2)cc1 | -4 | 13 | 1 | 0
C=C1C(=O)c2sccc2C(c2ccc(OC)c(OC)c2)C1COC(C)=O (stereo unspecified) | -1 | 60* | 1 | 0
CC(C(=O)Nc1ccccc1Br)c1ccc([N+](=O)[O-])cc1 (stereo unspecified) | 0 | 13 | 1 | 2
CSc1ccc(Cl)c(C(=O)OCC(=O)N(C)CCC#N)c1 | 0 | 5 | -1 | -1
CCOC(=O)C1(C)NC(c2cccs2)C2C(=O)N(c3ccccc3)C(=O)C21 (stereo unspecified) | -1 | 0 | 2 | -1
O=C(Nc1ccc(F)cc1)c1cccc(N2C(=O)C3C4C=CC(C4)C3C2=O)c1 (stereo unspecified) | 18* | -15 | 2 | -2
